Sampled rows, rich in hits. Any-hit rate of the full collection: about 5.2%.
EBNA-1 inhibitor: EBNA-1 DNA-binding inhibitors, primary screen, biochemical, fluorescence polarization; 300,000 compounds, 0.34% hits; inhibition, % at 14.8 µM; in the data active = inhibition above about 28%
ZTA DNA inh: blocks Epstein-Barr virus ZTA, an EBNA-1 counter-screen | AID 2234 | inhibition, % at 11 µM | 320,000 compounds, 0.15% hits | P03206 | ZTA-DNA binding, fluorescence polarization; in the data active = inhibition above about 33%
Target sequence (P03206 whole entry, looked up): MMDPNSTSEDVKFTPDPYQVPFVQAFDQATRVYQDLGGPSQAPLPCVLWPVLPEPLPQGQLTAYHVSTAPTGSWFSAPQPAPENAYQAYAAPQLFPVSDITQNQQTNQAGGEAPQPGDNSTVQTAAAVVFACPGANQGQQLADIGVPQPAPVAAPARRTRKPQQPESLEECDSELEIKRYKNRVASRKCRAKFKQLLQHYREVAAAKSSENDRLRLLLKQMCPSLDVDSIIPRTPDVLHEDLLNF
HCV NS3 hel inh: inhibitors of HCV NS3 helicase, primary screen, biochemical, Cy5 molecular beacon fluorescence; inhibition, % at 10.9 µM; 290,000 compounds, 0.56% hits; AID 1800, 2009; NS3 helicase DNA unwinding;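 active = inhibition above the mean of all tested compounds plus 3 SD, set per campaign, cut at about 35% in these data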
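System: NS3 helicase fragment of HCV / Schedule: 1 h at 25 °C / Control set: DMSO alone as 0% and 110 µM thioflavine S as 100% / Reagent: Cy5/quencher beacon DNA duplex and ATP to start / Technique: Cy5 fluorescence / Replication: singlicate / Evaluation: % inhibition of end-to-start signal ratio versus controls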
ALR inh: inhibitors of human ALR sulfhydryl oxidase, primary screen, biochemical, H2O2 detection, HRP-luminol luminescence, single point; inhibition, % (no concentration beside the values); AID 485317, 2010; FAD-linked sulfhydryl oxidase ALR (Homo sapiens), P55789; purified ALR, DTT oxidation; 290,000 compounds, 3.8% hits;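 active = mean replicate inhibition above about 79%, with every replicate also reaching it, limit read from the data; inconclusive = only one of the two criteria met; inactive = mean below limit and not every replicate reaching it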
Target sequence (P55789 whole entry, looked up): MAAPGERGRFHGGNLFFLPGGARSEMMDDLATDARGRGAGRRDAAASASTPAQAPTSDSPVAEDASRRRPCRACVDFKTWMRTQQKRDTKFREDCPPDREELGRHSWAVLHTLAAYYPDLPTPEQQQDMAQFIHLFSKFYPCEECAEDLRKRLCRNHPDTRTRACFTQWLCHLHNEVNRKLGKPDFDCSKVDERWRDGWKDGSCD
core dimer inh: inhibitors of HCV core protein dimerization, primary screen, biochemical, TR-FRET, high-throughput. 300,000 compounds, 0.33% hits. TR-FRET GST/Flag-core106 dimerization, 1536-well. inhibition, % at 5 µM;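 active = inhibition above the mean of all tested compounds plus 3 SD, set per screening campaign, cut at about 45% in these data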
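System: GST/Flag-tagged HCV core106 proteins. Incubation: compound-protein-antibody incubation 4 h at 22.5 °C. Technique: HTRF with 340 nm excitation, 617/671 nm emission. Medium: KF-containing HEPES buffer, pH 7.45, DTT, CHAPS, BSA. Read-out: inhibition (%) from 671 over 617 nm ratio. Also added: Eu(K)-anti-GST 90 ng/mL plus XL665-anti-Flag 1 µg/mL.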
PfM18AAP inh: PfM18AAP inhibitors, malaria aminopeptidase, primary screen, biochemical, QFRET, recombinant enzyme; M18 aspartyl aminopeptidase (Plasmodium falciparum 3D7); H-Glu-NHMec fluorogenic cleavage; inhibition, % at 7.35 µM; 290,000 compounds, 1.2% hits; AID 1822, 2009;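 active = inhibition above the campaign mean inhibition over all tested compounds plus 3 SD, cut at about 28% in these data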
Each line names hits and unclear results; the compound was inactive in the other large screens.

O=C(NCCCn1ccnc1)C(=O)NCC(c1cccnc1)N1CCN(c2ccccc2)CC1 (stereo not given)	ALR inh 99
CC(C)(C)NC(=O)NC(=O)CN1CCCc2ccccc21	ALR inh 96.2
Cc1c(C)c2ccc(OCC(=O)N[C@@H](Cc3ccccc3)C(=O)O)cc2oc1=O	none
CCn1c2ccccc2c2nnc(NN)nc21	PfM18AAP inh 31
CC1CCCCN1c1ccc(N)cc1C(N)=O (stereo not given)	ALR inh 94
Cc1ccccc1C(OCC(O)CN1CCN(CCO)CC1)c1ccccc1 (stereo not given)	none (no result: ALR inh)
Cc1nc2cc(N)ccc2n1-c1ccccc1	ALR inh 99
COc1ccc(-n2c(=S)[nH]c3c(oc4ccccc43)c2=O)cc1	ALR inh 93
CCCNC(=O)N1CCN(S(=O)(=O)c2ccc3c(c2)OCCO3)CC1	none (no result: EBNA-1 inhibitor, HCV NS3 hel inh, core dimer inh, PfM18AAP inh)
CCOc1ccc(N2C(=O)Nc3ccccc3C2(O)C(=O)NCc2ccccc2)cc1 (stereo not given)	ALR inh 92.2
Cc1ccnc2nc(C(=O)OCC(=O)Nc3ccc([N+](=O)[O-])cc3Br)nn12	none (no result: EBNA-1 inhibitor, HCV NS3 hel inh, ALR inh, core dimer inh, PfM18AAP inh)
CCCOc1cccc(C(=O)N/N=C/c2coc3ccccc3c2=O)c1	ALR inh 97 (no result: EBNA-1 inhibitor, ZTA DNA inh, core dimer inh)
COc1ccccc1N1CCN(C(=O)CCS(=O)(=O)c2ccc3c(c2)oc(=O)n3C)CC1	ALR inh 88
O=C(Nc1cccc(S(=O)(=O)Nc2ccc(Cl)cc2)c1)c1ccc[n+]([O-])c1	none
Fc1cccc(C2NC(=S)NC3=C2N2CCC3CC2)c1 (stereo not given)	none
COc1ccc([C@@]2(C(C)C)ON(c3ccccc3C(F)(F)F)C2=O)cc1	none (no result: EBNA-1 inhibitor, HCV NS3 hel inh, core dimer inh, PfM18AAP inh)
COc1ccccc1OCC(=O)n1cc(C(=O)c2cc(Cl)cc(Cl)c2O)cn1	PfM18AAP inh 33
CCOC(=O)c1cccc(C2=CC(=O)CC(C)(C)C2)c1	none (no result: EBNA-1 inhibitor, HCV NS3 hel inh, core dimer inh, PfM18AAP inh)
Cc1cc(NC(=O)CSc2nc3c(c(=O)n2-c2ccccc2)SC(C)C3)no1 (stereo not given)	none
O=C1c2c(O)cc(O)cc2O[C@H](c2ccc(O)c(O)c2)[C@H]1O	ALR inh 99, PfM18AAP inh 79
Cc1ccc(S(=O)(=O)/C(C#N)=C/c2c(N3CCN(Cc4ccccc4)CC3)nc3ccccn3c2=O)cc1	none
Cc1ccc(C(=O)NC(=C(Cl)Cl)S(=O)(=O)c2ccc(C)cc2)cc1	ALR inh 98.7
CC(=O)c1ccc(N(CC(=O)NC2CCCCC2)C(=O)CNC(=O)c2cccs2)cc1	none (no result: ALR inh)
O=C(O)C/C(=C\c1cccc(NC(=O)c2ccccc2Cl)c1)c1nc2ccccc2s1	none
O=C(O)CCc1ccc(-c2cccs2)n1NC(=O)c1ccccc1Br	ALR inh 99
Cc1nc2ccccc2n1-c1ccccc1	none
CCC(C)c1ccc(NC(=O)Nc2cccnc2)cc1 (stereo not given)	none
CC1CCCC2(C1)NC(=S)N(c1ccccc1)N2 (stereo not given)	none
Cc1cc(C)cc(Nc2ccc(C(=O)O)cc2[N+](=O)[O-])c1	none
CN1CCc2cccc3c2[C@H]1Cc1ccc(O)c(O)c1-3	ALR inh 99, PfM18AAP inh 35
O=c1[nH][nH]c(C(F)(F)F)c1C=Nc1ccccc1	none
Cc1ccc(-c2nnn(CC(=O)N(CC(=O)NC3CCCCC3)c3cnc4ccccc4c3)n2)o1	PfM18AAP inh 32
O=C(NNS(=O)(=O)c1ccc(Br)cc1)c1ccccc1-n1cccc1	none
Cc1ccc(NC(=O)C2CCN(S(=O)(=O)c3ccc4c(c3)CCCC(=O)N4)CC2)cc1N(C)C	none
COc1cc(/C=C2\SC(=S)N(NC(=O)c3cccc(O)c3)C2=O)ccc1O	ALR inh 95 (no result: EBNA-1 inhibitor, ZTA DNA inh, core dimer inh)
Cc1cc(C(=O)CSc2nnnn2-c2ccc(O)cc2)c(C)n1C	ALR inh 89
Cc1ccc(CNC(=O)C(=O)NCC2CCCN2S(=O)(=O)c2cc(C)ccc2C)cc1 (stereo not given)	none (no result: HCV NS3 hel inh, PfM18AAP inh)
COc1ccccc1CN1CC(=O)N2CSC[C@H]2C1=O	none
Nc1nc2ccc(N3CCOCC3)cc2s1	ALR inh 98
Cc1cc(/N=C/C=C2\N(C)c3ccccc3C2(C)C)n(CCC#N)n1	ALR inh 99
Cc1ccc2[nH]c3c(=O)n(Cc4ccncc4)cnc3c2c1	none
COC(=O)c1ccc(NC(=O)N2CCOCC2)cc1	none
Cc1oc(-c2ccccc2Cl)nc1CS(=O)CC(=O)NCCCN1CC(C)CC(C)C1 (stereo not given)	ALR inh 89
O=C(O)c1ccccc1NS(=O)(=O)c1ccc2c3c(cccc13)C(=O)N2	none
CCN1CCN(c2c(S(=O)(=O)c3ccc(C)c(C)c3)cnc3ccc(F)cc23)CC1	none
CCS(=O)(=O)N1CCN=C1SCc1cccnc1	ALR inh 98
Cc1ccc(C)c(NC(=O)CSc2c(C)n[nH]c2C)c1	ALR inh 96
Cc1ccc(NC(=O)c2cccc(C(=O)Nc3ccc(C)c(C)c3)n2)cc1C	none
CCc1c(O)nc(SCC(=O)Nc2ccc(C)cc2)n(C2CCCCC2)c1=O	ALR inh 98.5
CCCCNC(=O)Nc1ncn[nH]1	PfM18AAP inh 29.0
CC(C)(C)N1CC(C(=O)Nc2ccc(C#N)cc2)CC1=O (stereo not given)	none
Clc1ccc(CSc2ccc(-c3ccco3)nn2)cc1	none
CCN(CC)c1ccc(CNCc2cccs2)cc1	ALR inh 99
COc1ccc(C(=S)Nc2ccc(N(C)C)cc2)cc1	ALR inh 99
O=C(NCc1ccncc1)C(=O)NCC(c1ccco1)N1CCN(c2ccccc2)CC1 (stereo not given)	ALR inh 99
CCc1ccc(NC(=O)c2ccc3c(c2)C(=O)N(Cc2ccco2)C3=O)cc1	core dimer inh 56
COc1cc(NC(=O)c2ccc3c(SCC(=O)O)c4c(nc3c2)CCCC4)cc(OC)c1OC	ALR inh 97
NS(=O)(=O)c1ccc(N/N=C/c2ccc[nH]2)c([N+](=O)[O-])c1	ALR inh 96.7

Screening data from PubChem BioAssay.
